Measurements gathered from unrelated publications.
Each line is one published result; the experiments were not run side by side. pIC50: −log10 of the molar value.
Observed: cell growth or viability

COc1cc(Nc2nccc(-c3cnn4nc(OC)ccc34)n2)cc(C(F)(F)F)c1
pIC50 (SK-ES1; ATP luminescence): 6.72

CC(=O)Nc1cccc(-n2c(=O)n(C3CC3)c(=O)c3c(Nc4ccc(I)cc4F)n(C)c(=O)c(C)c32)c1
viability (Calu-6; resazurin; 0.1 µM, 72 h): 62.6%

O=C(NO)c1ccc(CN(c2cnccn2)c2cnccn2)cc1
GI50 (B16-F10): > 20000 nM

CO[C@]1(C(=O)N[C@@H](C)c2ccc(-n3cc(F)cn3)nc2)CC[C@H](c2nc(C)cc(Nc3cc(C)[nH]n3)n2)CC1
GI50 (BT-474; ATP luminescence; 72 h): > 10000 nM

CC(=O)c1c(C)c2cnc(Nc3ccc(N4CCNCC4)cn3)nc2n(C2CCCC2)c1=O
pIC50 (MB002; 7 days): 7.97

Cc1cc2c(cc1N1C(=O)c3cccc4c(CCCO)ccc(c34)C1=O)n(C)c(=O)n2C (racemic)
GI50 (SW-403; resazurin): > 10000 nM

CC[C@]1(O)C[C@H]2CN(CCc3c([nH]c4ccccc34)[C@@](C(=O)OC)(c3cc4c(cc3OC)N(C=O)[C@H]3[C@@](O)(C(=O)OC)[C@H](OC(C)=O)[C@]5(CC)C=CCN6CC[C@]43[C@@H]65)C2)C1
pIC50 (MB002; 7 days): 7.95

CCCCCCCCCC(=O)N[C@@H](Cc1c[nH]c2ccccc12)C(=O)N[C@H](CC(N)=O)C(=O)N[C@@H](CC(=O)O)C(=O)N[C@@H]1C(=O)NCC(=O)N[C@@H](CCCN)C(=O)N[C@@H](CC(=O)O)C(=O)N[C@H](C)C(=O)N[C@@H](CC(=O)O)C(=O)NCC(=O)N[C@H](CO)C(=O)N[C@@H]([C@H](C)CC(=O)O)C(=O)N[C@@H](CC(=O)c2ccccc2N)C(=O)O[C@@H]1C
Kb (KB 3-1; WST-1): > 64000 nM

CCOc1cc(C(C)(C)C)ccc1C1=N[C@@](C)(c2ccc(Cl)cc2)[C@@](C)(c2ccc(Cl)cc2)N1C(=O)N1CCN(CCCS(C)(=O)=O)CC1
pIC50 (MB002; 7 days): 7.00

CC(C)C[C@H](NC(=O)[C@H](Cc1ccccc1)NC(=O)c1cnccn1)B(O)O
pIC50 (NCI-H1563; ATP luminescence): 7.66
